Measured values taken from ChEMBL document CHEMBL1145745 (J Med Chem, 2003).

Key:
Mus musculus [1] = experiment: In vivo average survival rate of mouse infected by T.b. rhodesiense was determined for a period of 60 days at dose of 50 mg/kg by p.o. administration; format: functional; conditions: route oral
Procedure, shortened: (§1)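 Mice infected with T. b. rhodesiense STIB900. Diamidines were given intraperitoneally and prodrugs orally, with an untreated infected control group. Parasitemia was monitored daily to day 14, then twice weekly to day 60. For relapsing mice, the day of death was recorded and survival time was averaged in days.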

Mus musculus [2] = experiment: No. of mice that survived T.b. rhodesiense infection and are parasite free for 60 days was determined at dose of 50 mg/kg by p.o. administration; 5 animals tested; format: functional; conditions: route oral
Procedure, shortened: (§2)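 Mice infected with T. b. rhodesiense STIB900. Diamidines were given intraperitoneally and prodrugs orally. An untreated infected group served as control. Parasitemia was checked daily up to day 14 post-infection, then twice weekly up to day 60. A cure was counted as a mouse that survived and stayed parasite-free for 60 days.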

Plasmodium falciparum = experiment: In vitro inhibitory activity against Plasmodium falciparum; format: functional, organism-based
[3] = tested on: Trypanosoma brucei rhodesiense; experiment: In vitro inhibitory activity against T. b. rhodesiense; format: functional, organism-based
Nucleic Acid [4] = tested on: Nucleic Acid
Mus musculus [5] = experiment: No. of mice that survived T.b. rhodesiense infection and are parasite free for 60 days was determined at dose of 50 mg/kg by p.o. administration; 4 animals tested; format: functional; conditions: route oral; procedure, shortened: as §2
Mus musculus [6] = experiment: In vivo average survival rate of mouse infected by T.b. rhodesiense was determined for a period of 60 days at dose of 5 mg/kg by p.o. administration; format: functional; conditions: route oral; procedure, shortened: as §1
Mus musculus [7] = experiment: No. of mice that survived T.b. rhodesiense infection and are parasite free for 60 days was determined at dose 5 mg/kg of by p.o. administration; 4 animals tested; format: functional; conditions: route oral; procedure, shortened: as §2
Mus musculus [8] = experiment: In vivo average survival rate of mouse infected by T.b. rhodesiense was determined for a period of 60 days at dose of 75 mg/kg by p.o. administration; format: functional; conditions: route oral; procedure, shortened: as §1
Mus musculus [9] = experiment: No. of mice that survived T.b. rhodesiense infection and are parasite free for 60 days was determined at dose of 5 mg/kg by p.o. administration; 4 animals tested; format: functional; conditions: route oral; procedure, shortened: as §2
Mus musculus [10] = experiment: No. of mice that survived T.b. rhodesiense infection and are parasite free for 60 days was determined at dose of 75 mg/kg by p.o. administration; 4 animals tested; format: functional; conditions: route oral; procedure, shortened: as §2
Mus musculus [11] = experiment: In vivo average survival rate of mouse infected by T.b. rhodesiense was determined for a period of 60 days at dose of 100 mg/kg by p.o. administration; format: functional; conditions: route oral; procedure, shortened: as §1
Mus musculus [12] = experiment: No. of mice that survived T.b. rhodesiense infection and are parasite free for 60 days was determined at dose of 100 mg/kg by p.o. administration; 4 animals tested; format: functional; conditions: route oral; procedure, shortened: as §2
Mus musculus [13] = experiment: In vivo average survival rate of mouse infected by T.b. rhodesiense was determined for a period of 60 days at dose of 20 mg/kg by i.p. administration; format: functional; conditions: route intraperitoneal; procedure, shortened: as §1
Mus musculus [14] = experiment: No. of mice that survived T.b. rhodesiense infection and are parasite free for 60 days was determined at dose of 20 mg/kg by i.p. administration; 4 animals tested; format: functional; conditions: route intraperitoneal; procedure, shortened: as §2
Nucleic Acid [15] = conditions: Bos taurus
Nucleic Acid [16] = tested on: Nucleic Acid; remark: listed apart in the source
Mus musculus [17] = experiment: In vivo antitrypanosomal activity against T.b. rhodesiense mouse and no. of that survive and are parasite free for 60 days was determined at dose of 5 mg/kg by p.o. administration; 4 animals tested; format: functional; conditions: route oral; procedure, shortened: as §2

| SMILES | IC50 (Plasmodium falciparum) | IC50 [3] | ΔTm (Nucleic Acid [4]) | Survival (Mus musculus [13]) | Cures (Mus musculus [14]) | ΔTm (Nucleic Acid [15]) | other results |
| --- | --- | --- | --- | --- | --- | --- | --- |
| CONC(=N)c1ccc(-c2ccc(-c3ccc(C(=N)NOC)cc3)o2)cc1 [PAFURAMIDINE] |  |  |  |  |  |  | Survival (Mus musculus [1]): 60 days; Cures (Mus musculus [2]): 2 |
| CONC(=N)c1ccc(-c2ccc(-c3ccc(C(=N)NOC)cn3)s2)cc1 | 4.9 µM | 9.4 µM | 0 |  |  |  |  |
| N=C(NO)c1ccc(-c2ccc(-c3ccc(/C(N)=N/O)nc3)o2)cn1 | > 10.5 µM | > 21 µM |  |  |  |  | Survival (Mus musculus [1]): 30 days; Cures (Mus musculus [5]): 1 |
| CO/N=C(\N)c1ccc(-c2ccc(-c3ccc(/C(N)=N/OC)cn3)o2)cc1 | 4.9 µM | 37.1 µM | 0.9 |  |  |  | Survival (Mus musculus [6]): 60 days; Cures (Mus musculus [7]): 4 |
| CONC(=N)c1ccc(-c2ccc(-c3ccc(C(=N)NOC)nc3)o2)cc1 | 8.5 µM | 6.5 µM |  |  |  |  | Survival (Mus musculus [6]): 34.25 days; Survival (Mus musculus [8]): 60 days; Cures (Mus musculus [9]): 1; Cures (Mus musculus [10]): 4 |
| N=C(NO)c1ccc(-c2ccc(-c3ccc(/C(N)=N/O)cn3)o2)cc1 | 4.3 µM | 120 µM |  |  |  |  | Survival (Mus musculus [11]): 54 days; Cures (Mus musculus [12]): 0 |
| N=C(NO)c1ccc(-c2ccc(-c3ccc(/C(N)=N\O)cc3)s2)nc1 | > 10.4 µM |  |  |  |  |  |  |
| N/C(=N\O)c1ccc(-c2ccc(-c3ccc(/C(N)=N\O)cn3)o2)nc1 | > 10.2 µM | 55.8 µM | 0.9 |  |  |  | Survival (Mus musculus [8]): 18 days; Cures (Mus musculus [10]): 0 |
| N=C(N)c1ccc(-c2ccc(-c3ccc(C(=N)N)nc3)o2)cc1 | 0.0183 µM | 0.0031 µM | 22.6 | 56.5 days | 2 | 3.1 |  |
| CCONC(=N)c1ccc(-c2ccc(-c3ccc(C(=N)NOCC)cn3)o2)cc1 | 7.3 µM | 8.4 µM |  |  |  |  | Survival (Mus musculus [11]): 60 days; Cures (Mus musculus [12]): 4 |
| N=C(N)c1ccc(-c2ccc(-c3ccc(C(=N)N)cn3)o2)nc1 | 0.083 µM | 0.021 µM | 15.5 | 60 days | 4 | 5.4 |  |
| N=C(N)c1ccc(-c2ccc(-c3cccc(C(=N)N)c3)o2)nc1 | 0.0088 µM | 0.0407 µM | 7.3 | 26.25 days | 0 | 3.3 |  |
| N=C(N)c1ccc(Cc2ccc(-c3ccc(C(=N)N)nc3)o2)cc1 | 0.148 µM | 0.147 µM | 3.6 |  |  | 1.3 |  |
| N=C(N)c1ccc(-c2ccc(-c3ccc(C(=N)N)cc3)o2)cc1 [FURAMIDINE] |  |  |  | 52.5 days | 0 | 8.9 |  |
| N=C(N)c1ccc(-c2ccc(-c3ccc(C(=N)N)nc3)o2)cn1 | 0.0039 µM | 0.007 µM |  | 59 days | 3 | 8.2 | ΔTm (Nucleic Acid [16]): 18.5 |
| N=C(NO)c1ccc(-c2ccc(-c3ccc(/C(N)=N/O)nc3)o2)cc1 | > 11.7 µM |  |  |  |  |  | Survival (Mus musculus [8]): 52.75 days; Cures (Mus musculus [10]): 3 |
| CO/N=C(\N)c1ccc(-c2ccc(-c3ccc(/C(N)=N/OC)cn3)o2)nc1 | 1.77 µM | 11.1 µM |  |  |  |  | Survival (Mus musculus [1]): 60 days; Survival (Mus musculus [6]): 40 days; Cures (Mus musculus [5]): 4; Cures (Mus musculus [17]): 1 |
| N=C(N)c1ccc(-c2ccc(-c3ccc(C(=N)N)cn3)o2)cc1 |  | 0.007 µM |  | 60 days | 4 | 6.6 |  |
| N=C(NO)c1ccc(-c2ccc(-c3ccc(/C(N)=N\O)cc3)o2)cc1 |  |  |  |  |  |  | Survival (Mus musculus [11]): 50 days; Cures (Mus musculus [12]): 0 |
| CONC(=N)c1ccc(-c2ccc(-c3ccc(C(=N)NOC)nc3)o2)cn1 | 1.31 µM | 1.91 µM | -0.5 |  |  |  | Survival (Mus musculus [11]): 21.75 days; Cures (Mus musculus [12]): 0 |
| N=C(NO)c1cccc(-c2ccc(-c3ccc(/C(N)=N\O)cn3)o2)c1 | 41.5 µM | 13.3 µM |  |  |  |  |  |
| N=C(N)c1ccc(OCCCCCOc2ccc(C(=N)N)cc2)cc1 [PENTAMIDINE] |  |  |  | 40.8 days | 0 | 2 |  |
